Results from different studies.

Structure (SMILES) | test system | setting | AUC(0-inf)
COc1cc2c(Nc3ccc(Cl)c(Cl)c3F)ncnc2cc1OC[C@@H]1C[C@@H]2CN(C)C[C@@H]2C1 | FVB mouse, brain | oral, 70 mg/kg, single dose | 158000 ng·h/mL
CC[C@H](C)[C@@H]1NC(=O)[C@@](C)(NC(=O)[C@H](CCCNC(=N)N)NC(=O)[C@H](CC(C)C)NC(=O)[C@@H](NC(=O)[C@H](CCC(N)=O)NC(=O)[C@H](CC(C)C)NC(C)=O)[C@@H](C)O)CCCC=CCCC[C@@](C)(C(=O)N[C@@H](CC(C)C)C(=O)N[C@@H](Cc2ccc3ccccc3c2)C(N)=O)NC(=O)[C@H](CCCNC(=N)N)NC(=O)[C@H](CCC(N)=O)NC1=O | male BALB/c mouse, plasma | intraperitoneal, 5 mg/kg | 102000 ng·h/mL
Cc1cc(Nc2ccc(S(F)(F)(F)(F)F)cc2)n2ccnc2n1 | male Swiss mouse, plasma | oral, 100 mg/kg, single dose | 154 µM·h
COc1cc(OC)c2nccc(N3CCc4c(cc(Cn5ccnc5)cc4-c4cn(C)nc4C(F)(F)F)C3=O)c2c1 | male CD-1 mouse, plasma | oral, 50 mg/kg | 60600 ng·h/mL
COc1cc(C(=O)N2CCC(N3CCN(C)CC3)CC2)ccc1Nc1ncc2c(n1)N(C)c1ccccc1C(=O)N2C | mouse, plasma | intravenous, 1 mg/kg | 2970 ng·h/mL
COc1nc(-c2cc(C)c(N[C@@H](C)c3c(F)cc(F)cc3F)nn2)ccc1-n1cnc(C)c1 | male CD-1 mouse, plasma | intravenous, 1 mg/kg, single dose | 2500 ng·h/mL
Cc1nc(-c2cnc(NC(C)C)n(C)c2=O)ccc1Oc1ccnc(-c2cnn(C)c2)c1 | female mouse, plasma | oral, 7.5 mg/kg, single dose | 80400 ng·h/mL
c1ccc(-c2nc(N3CCC(c4ccccn4)C3)c3ccccc3n2)nc1 (stereo not drawn) | female BALB/c mouse, plasma | oral, 50 mg/kg | 10500 ng·h/mL
CN1C(=O)c2ccccc2[S@+]([O-])c2ccc(C(=O)NCCc3cccs3)cc21 | male C57BL/6 mouse, plasma | intraperitoneal, 30 mg/kg, single dose | 7840 ng·h/mL
CNC(=O)c1cc(OC)cc2c(N3CCc4c(cc(Cn5ccnc5)cc4-c4cn(C)nc4C(F)(F)F)C3=O)ccnc12 | male CD-1 mouse, plasma | intravenous, 3 mg/kg | 3300 ng·h/mL
CN1CCN(C(=O)CN[C@@H]2C[C@H]2c2ccc(OCc3ccccc3)cc2)CC1 | mouse, plasma | intraperitoneal, 10 mg/kg | 1720 ng·h/mL
CNCCN(C)c1cc(C#N)cc(CCc2cc(C)cc(N)n2)c1 | male BALB/c mouse, plasma | oral, 10 mg/kg | 182 ng·h/mL
Cc1ccc2cncc(N3CCc4c(cc(Cn5ccnc5)cc4-c4cn(C)nc4C(F)(F)F)C3=O)c2c1 | male CD-1 mouse, plasma | oral, 10 mg/kg | 4460 ng·h/mL
Cc1ccc(NC(=O)c2ccc(CN3CCN(C)CC3)cc2)cc1Nc1nccc(-c2cncc(-c3oncc3C)c2)n1 | male C57BL/6 mouse, brain | oral, 100 mg/kg/day | 1200 ng·h/mL
CC(C)(C)c1ccc(O)c(CN(Cc2cc(C(C)(C)C)ccc2O)C2CCC(NC(N)=O)CC2)c1 (stereo not drawn) | male C57BL/6 mouse, plasma | intraperitoneal, 25 mg/kg, single dose | 16600 ng·h/mL
COc1ccc2nccc(N3CCc4c(cc(Cn5ccnc5)cc4-c4cn(C)nc4C(F)(F)F)C3=O)c2c1 | male CD-1 mouse, plasma | oral, 10 mg/kg | 2100 ng·h/mL
O=S(=O)(c1ccc(-c2ccc3nccc(Nc4ccncn4)c3c2)cc1)N1CCOCC1 | female BALB/c mouse, plasma | intraperitoneal, 10 mg/kg | 9520 ng·h/mL
CCc1cc(OC)c2nccc(N3CCc4c(cc(Cn5ccnc5)cc4-c4cn(C)nc4C(F)(F)F)C3=O)c2c1 | male CD-1 mouse, plasma | oral, 50 mg/kg | 108000 ng·h/mL
COc1ccc2c(=O)cc(-c3ccccc3)oc2c1O | male CD-1 mouse, plasma | oral, 50 mg/kg | 1.67 ng·h/mL
COc1nc(-c2cc(C)c(N[C@@H](C)c3cc(F)cc(F)c3)nn2)ccc1-n1cnc(C)c1 | male CD-1 mouse, plasma | oral, 5 mg/kg, single dose | 13800 ng·h/mL
CCc1cc(C(=O)NC)c2nccc(N3CCc4c(cc(Cn5ccnc5)cc4-c4cn(C)nc4C(F)(F)F)C3=O)c2c1 | male CD-1 mouse, plasma | oral, 50 mg/kg | 122000 ng·h/mL
